Experimental findings from ChEMBL document CHEMBL4732035, “Design, synthesis, crystal structure and anti-plasmodial evaluation of tetrahydrobenzo[4,5]thieno[2,3-d]pyrimidine derivatives” (RSC Med Chem, 2021) are described below.

Structures are written as SMILES.

The subject of one series is Plasmodium falciparum. As to the kind of experiment: Antiplasmodial activity against chloroquine-resistant Plasmodium falciparum W2 assessed as growth inhibition after 48 hrs by flow cytometer. The class given is functional, organism-based. The settings on record: W2, 48 h. The method, boiled down: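 Ring-stage W2 cultures in microwells exposed 48 h to a range of compound concentrations, added from DMSO stocks. Parasites then fixed in 1% formaldehyde/PBS pH 7.4 (48 h, RT) and stained with YOYO-1 (1 nM) in 0.1% Triton X-100/PBS. Parasitemia counted by flow cytometry (forward scatter vs fluorescence). IC50 fitted from % parasitemia vs untreated controls (R2 >0.95).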

The subject of the next series is A549. The series is described as follows: Cytotoxicity against human A549 cells assessed as reduction in cell viability preincubated for 24 hrs measured after 4 hrs by MTT assay. The class given is functional, cell-based. The method in brief:
(§1)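 Cells were grown in DMEM with 10% fetal bovine serum, seeded at 1 × 10^4 cells per well and left 24 h at 37 °C to adhere. A range of compound concentrations was added for 24 h. Medium was then removed, MTT solution (4 mg mL−1) added for 4 h, and formazan dissolved in DMSO. Survival was expressed against untreated wells, and IC50 was fitted by log(inhibitor)–response nonlinear regression from three independent experiments.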
A general note: Tetrazolium dyes change colour on reduction, which living cells bring about.

Series [1] is described as follows: Selectivity index, ratio of IC50 for human HeLa cells to IC50 for chloroquine-resistant Plasmodium falciparum W2. In kind it is toxicity. The settings on record: read-out: Selectivity Index. The method, boiled down:
(§2)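 Selectivity index is cell-line IC50 (A549 for line 2, HeLa for line 3) divided by W2 IC50. Cells grown in DMEM with 10% FBS, seeded at 1 × 10^4 per well and allowed to adhere 24 h at 37 °C. They were then exposed to graded concentrations for 24 h. MTT (4 mg/mL) was added for 4 h and formazan dissolved in DMSO. IC50 from log(inhibitor)-response fits, three independent experiments.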

A short description of series [2]: Selectivity index, ratio of IC50 for human A549 cells to IC50 for chloroquine-resistant Plasmodium falciparum W2. In kind it is toxicity. To be noted: read-out: Selectivity Index. The method, boiled down: as §2
The next series relates to HeLa. The series is described as follows: Cytotoxicity against human HeLa cells assessed as reduction in cell viability preincubated for 24 hrs measured after 4 hrs by MTT assay. In kind it is functional, cell-based. The method in brief: as §1

Turning to `COc1cccc(C(c2ccc(C)cc2)N2CCN(c3ncnc4sc5c(c34)CCCC5)CC2)c1O` (stereo not drawn), the IC50 in the series with Plasmodium falciparum was determined as 3.96 µM.
For `Oc1ccccc1C(c1ccc(Cl)c(Cl)c1)N1CCN(c2ncnc3sc4c(c23)CCCC4)CC1` (stereo not drawn), the 50% inhibitory concentration (IC50) in the series on A549 came to 11.5 µM; with Plasmodium falciparum, 0.752 µM; in the series on HeLa, 10.3 µM. The selectivity ratio in series [1] amounted to 13.7; in series [2], 15.3.
For `Oc1ccccc1C(c1ccc(F)c(Cl)c1)N1CCN(c2ncnc3sc4c(c23)CCCC4)CC1` (stereo not drawn), in that order: 8.5 µM, 1.06 µM, 6.4 µM, 6.03 and 8.01.
For `Oc1ccccc1C(c1ccc(OC(F)(F)F)cc1)N1CCN(c2ncnc3sc4c(c23)CCCC4)CC1` (stereo not drawn), in that order: 7.2 µM, 1.18 µM, 9.1 µM, 7.7 and 6.09.
With `Oc1ccccc1C(c1ccc(F)c(F)c1)N1CCN(c2ncnc3sc4c(c23)CCCC4)CC1` (stereo not drawn), the IC50 was 8.7 µM in the series on A549, 1.04 µM in the series on Plasmodium falciparum and 12.7 µM in the series on HeLa. Moreover, the selectivity ratio in series [1] is 12.3; in series [2], 8.43.
Take `COc1cccc(C(c2ccc(F)cc2)N2CCN(c3ncnc4sc5c(c34)CCCC5)CC2)c1O` (stereo not drawn): in the series with Plasmodium falciparum, the IC50 worked out at 2.26 µM.
On to `COc1cccc(C(c2ccc(F)c(F)c2)N2CCN(c3ncnc4sc5c(c34)CCCC5)CC2)c1O` (stereo not drawn), for which, in the series with Plasmodium falciparum, the 50% inhibitory concentration (IC50) turned out to be 1.13 µM.
Same read-out and setting: with `Cc1ccc(C(c2ccccc2O)N2CCN(c3ncnc4sc5c(c34)CCCC5)CC2)cc1` (stereo not drawn) the figure was 1.34 µM; with `COc1ccc(C(c2ccccc2O)N2CCN(c3ncnc4sc5c(c34)CCCC5)CC2)cc1` (stereo not drawn), 2.42 µM; with `COc1cccc(C(c2ccc(OC(F)(F)F)cc2)N2CCN(c3ncnc4sc5c(c34)CCCC5)CC2)c1O` (stereo not drawn), 1.22 µM.
Still for that read-out and setting: with `COc1cccc(C(c2ccc(F)c(Cl)c2)N2CCN(c3ncnc4sc5c(c34)CCCC5)CC2)c1O` (stereo not drawn) the figure was 1.17 µM.
Take `COc1cccc(C(c2ccc(C(F)(F)F)cc2)N2CCN(c3ncnc4sc5c(c34)CCCC5)CC2)c1O` (stereo not drawn): the IC50 was found to be 7.3 µM with A549, 0.749 µM in the series on Plasmodium falciparum and 7.1 µM in the series on HeLa. The selectivity ratio amounted to 9.59 in series [1] and 9.86 in series [2].
In the case of `COc1cccc(C(c2ccc(Cl)c(Cl)c2)N2CCN(c3ncnc4sc5c(c34)CCCC5)CC2)c1O` (stereo not drawn), in the series on Plasmodium falciparum, the 50% inhibitory concentration (IC50) was found to be 1.34 µM.
Still for that read-out and setting: with `Oc1ccccc1C(c1ccc(F)cc1)N1CCN(c2ncnc3sc4c(c23)CCCC4)CC1` (stereo not drawn) the figure was 1.62 µM; with `COc1ccc(C(c2cccc(OC)c2O)N2CCN(c3ncnc4sc5c(c34)CCCC5)CC2)cc1` (stereo not drawn), 6.41 µM; with `Oc1ccccc1C(c1ccc(C(F)(F)F)cc1)N1CCN(c2ncnc3sc4c(c23)CCCC4)CC1` (stereo not drawn), 1.37 µM.
Consider `COc1cccc2c1C(=O)c1c(O)c3c(c(O)c1C2=O)C[C@@](O)(C(=O)CO)C[C@@H]3O[C@H]1C[C@H](N)[C@H](O)[C@H](C)O1` [DOXORUBICIN], for which the IC50 is 5.5 µM with A549 and 5.7 µM with HeLa.

What is called IC50 is the concentration that gives 50% inhibition.
